Measured values reported in ChEMBL document CHEMBL4422693, “Antifungal Phenylpropanoid Glycosides from Lippia rubella” (J Nat Prod, 2019).
Converted amounts (≈) assume the structure as drawn.

Key:
Candida parapsilosis [1] = assay: Antifungal activity against Candida parapsilosis ATCC 22019 after 48 hrs by micro broth dilution method; details: Lodderomyces parapsilosis, ATCC 22019, 48 h
Cryptococcus neoformans [2] = assay: Antifungal activity against Cryptococcus neoformans isolate T1444 after 48 hrs by micro broth dilution method; assay type: functional; details: isolate T1444, 48 h
Summary of the method: (§1)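 CLSI M27-A broth microdilution. Fungi at 10^6 cells/mL were grown in fresh BHI medium with samples at 1 pg/mL to 1 mg/mL, at 37 °C for 48 h. Growth was read daily by visible turbidity. MIC was the lowest concentration preventing growth. Inhibition was confirmed with resazurin (5 mg/100 mL PBS, pH 7.2) after a further 3 h at 37 °C. Amphotericin B was the positive control.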

Candida albicans = assay: Antimicrobial activity against Candida albicans ATCC 10231 after 48 hrs by microbroth dilution method; assay type: functional; details: ATCC 10231, 48 h
Summary of the method: as §1

Candida parapsilosis [3] = assay: Antifungal activity against Candida parapsilosis ATCC 22019 after 24 hrs by micro broth dilution method; assay type: functional; details: Lodderomyces parapsilosis, ATCC 22019, 24 h
Cryptococcus neoformans [4] = assay: Antifungal activity against Cryptococcus neoformans ATCC 24067 after 48 hrs by micro broth dilution method; assay type: functional; details: ATCC 24067, 48 h
Summary of the method: as §1

Cryptococcus neoformans [5] = assay: Antifungal activity against Cryptococcus neoformans isolate T1444 assessed as FIC index after 48 hrs in presence of amphotericin B by micro broth dilution method; assay type: functional
Summary of the method: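 Checkerboard dose matrix in microplates. Sample and amphotericin B were each used below their single-agent MICs. Inoculum was 10^3 cells/mL, incubated at room temperature for 48 h. Growth was read visually and confirmed with resazurin. FIC for each agent is the MIC in combination divided by the MIC alone, and FICindex is the sum of the two FICs. Synergy is <0.5, additive is >0.5 to ≤1, and antagonism is >4.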

Erythrocyte = assay: Hemolytic activity in human RBC at MIC after 1 hr by spectrophotometric method; assay type: ADME, cell-based
Summary of the method: (§2)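 Sample solutions (2000 to 15.6 μg/mL before mixing) were incubated with a 4% human O+ erythrocyte suspension in PBS (1:4 by volume) for 1 h at 37 °C. PBS was then added, and lysis was read at 590 nm. PBS served as the negative control and water as the positive control.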

[6] = Hemolytic activity in human RBC after 1 hr by spectrophotometric method; assay type: ADME, cell-based, Erythrocyte; details: human red blood cells (erythrocytes)
Summary of the method: as §2

| SMILES | MIC (Candida parapsilosis [1]) [µg/mL] | MIC (Cryptococcus neoformans [2]) [µg/mL] | MIC (Candida albicans) [µg/mL] | MIC (Candida parapsilosis [3]) [µg/mL] | MIC (Cryptococcus neoformans [4]) [µg/mL] | fractional inhibitory concentration index (FICI) (Cryptococcus neoformans [5]) | Activity (Erythrocyte) | HC50 at 1 h [6] [µg/mL] |
| --- | --- | --- | --- | --- | --- | --- | --- | --- |
| C[C@@H]1O[C@@H](O[C@@H]2[C@@H](O)[C@H](OCCc3ccc(O)c(O)c3)O[C@H](CO)[C@H]2OC(=O)/C=C/c2ccc(O)cc2)[C@H](O)[C@H](OC(=O)/C=C/c2ccc(O)c(O)c2)[C@H]1O | – | 125 (≈ 162 µM) | > 125 | > 125 | – | – | – | – |
| C[C@@H]1O[C@@H](O[C@@H]2[C@@H](O)[C@H](OCCc3ccc(O)c(O)c3)O[C@H](COC(=O)/C=C/c3ccc(O)c(O)c3)[C@H]2O)[C@H](O)[C@H](O)[C@H]1O [ISOACTEOSIDE] | – | > 125 | – | – | – | – | – | – |
| COc1ccc(-c2cc(=O)c3c(O)cc(O[C@@H]4O[C@H](CO[C@@H]5O[C@@H](C)[C@H](O)[C@@H](O)[C@H]5O)[C@@H](O)[C@H](O)[C@H]4O)cc3o2)cc1 [ACACIIN] | > 125 | 125 (≈ 211 µM) | > 125 | – | – | – | – | – |
| C[C@@H]1[C@H](O)[C@@H](C)/C=C/C=C/C=C/C=C/C=C/C=C/C=C/[C@H](O[C@@H]2O[C@H](C)[C@@H](O)[C@H](N)[C@@H]2O)C[C@@H]2O[C@](O)(C[C@@H](O)C[C@@H](O)[C@H](O)CC[C@@H](O)C[C@@H](O)CC(=O)O[C@H]1C)C[C@H](O)[C@H]2C(=O)O [AMPHOTERICIN B] | 0.125 (≈ 0.135 µM) | 0.125 (≈ 0.135 µM) | 0.25 (≈ 0.271 µM) | – | 0.125 (≈ 0.135 µM) | – | – | – |
| C[C@@H]1O[C@@H](O[C@@H]2[C@@H](O)[C@H](OCCc3ccc(O)c(O)c3)O[C@H](CO)[C@H]2OC(=O)/C=C/c2ccc(O)c(O)c2)[C@H](O)[C@H](O)[C@H]1O [ACETOSIDE] | 125 (≈ 200 µM) | 62.5 (≈ 100 µM) | > 125 | – | 62.5 (≈ 100 µM) | 0.72 | Non-Toxic | 1000 |

More lines, main results first:

| MIC (Candida parapsilosis [1]) [µg/mL] | MIC (Cryptococcus neoformans [2]) [µg/mL] | MIC (Candida albicans) [µg/mL] | MIC (Candida parapsilosis [3]) [µg/mL] | MIC (Cryptococcus neoformans [4]) [µg/mL] | SMILES | fractional inhibitory concentration index (FICI) (Cryptococcus neoformans [5]) | Activity (Erythrocyte) | HC50 at 1 h [6] [µg/mL] |
| --- | --- | --- | --- | --- | --- | --- | --- | --- |
| 125 (≈ 159 µM) | 15.6 (≈ 19.8 µM) | > 125 | – | – | C[C@@H]1O[C@@H](O[C@@H]2[C@@H](O)[C@H](OCCc3ccc(O)c(O)c3)O[C@H](CO)[C@H]2OC(=O)/C=C/c2ccc(O)c(O)c2)[C@H](O)[C@H](O)[C@H]1OC(=O)/C=C/c1ccc(O)c(O)c1 | – | – | – |
| > 125 | 62.5 (≈ 81.1 µM) | > 125 | – | – | C[C@@H]1O[C@@H](OC[C@H]2O[C@@H](OCCc3ccc(O)c(O)c3)[C@H](O)[C@@H](O[C@@H]3O[C@@H](C)[C@H](O)[C@@H](O)[C@H]3O)[C@@H]2OC(=O)/C=C/c2ccc(O)c(O)c2)[C@H](O)[C@H](O)[C@H]1O [POLIUMOSIDE] | – | – | – |
| > 125 | 31.2 (≈ 50 µM) | > 125 | – | 31.2 (≈ 50 µM) | C[C@@H]1O[C@@H](OC[C@H]2O[C@@H](OCCc3ccc(O)c(O)c3)[C@H](O)[C@@H](O)[C@@H]2OC(=O)/C=C/c2ccc(O)c(O)c2)[C@H](O)[C@H](O)[C@H]1O [FORSYTHIASIDE] | 0.5 | Non-Toxic | 1000 |
